# Test results reported in ChEMBL document CHEMBL3046908, “Nematicidal activity of (E,E)-2,4-decadienal and (E)-2-decenal from Ailanthus altissima against Meloidogyne javanica” (J Agric Food Chem, 2012).
# The source made the active and inactive calls. The rule behind the calls is not given here.
# Tests used:
# Format in all cases: functional, organism-based
# [1] = tested on: Meloidogyne javanica; assay: Nematicidal Activity against Meloidogyne javanica (root-knot nematode) assessed as death/paralysis of nematodes at 25 to 1000 mg/l at 1 day after immersion in test solution
# In short: (§1)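 Second-stage juveniles (J2) came from an Italian M. javanica population reared two months on tomato in a glasshouse at 25±2 °C. Solutions at double strength were mixed 1:1 with 15 J2 per well, covered, in the dark at 28 °C. Methanol was ≤1% v/v final, and water and 0.3% tween controls were run. Paralysis was scored at 10×. Five replicates per treatment, experiment done twice. Control-corrected (Schneider-Orelli) EC50 was obtained by regression.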
# [2] = tested on: Meloidogyne javanica; assay: Nematicidal Activity against Meloidogyne javanica (root-knot nematode) assessed as death/paralysis of nematodes at 25 to 1000 mg/l at 1 hr after immersion in test solution; in short: as §1
# [3] = tested on: Meloidogyne javanica; assay: Nematicidal Activity against Meloidogyne javanica (root-knot nematode) assessed as death/paralysis of nematodes at 1 day after immersion in test solution; settings: 24 h
# In short: (§2)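 J2 of an Italian M. javanica population reared two months on tomato in a glasshouse at 25+2 °C. Pure compounds were made up as double-strength solutions (methanol ≤1% v/v final, tween in water) and mixed 1:1 with 15 J2 per well, covered, dark, 28 °C. Paralysis was scored by microscope, 5 replicates, run twice, Schneider-Orelli corrected, EC50 by regression.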
# [4] = tested on: Meloidogyne javanica; assay: Nematicidal Activity against Meloidogyne javanica (root-knot nematode) assessed as death/paralysis of nematodes at 1 hr after immersion in test solution; in short: as §2
SMILES,Activity [1],Activity [2],EC50 [3],EC50 [4]
CCCCCC=O,inactive,inactive,–,–
CCCCCCCC/C=C/C=O,–,–,> 25 µg/mL,> 25 µg/mL
CCCCCCC=O,inactive,inactive,–,–
O=Cc1ccco1 [FURFURAL],–,–,21.8 µg/mL,> 25 µg/mL
O=Cc1ccc(CO)o1 [AES-103],–,–,> 25 µg/mL,> 25 µg/mL
CCOP(=O)(SC(C)CC)N1CCSC1=O (stereo not given) [FOSTHIAZATE],–,–,15.9 µg/mL,> 25 µg/mL
CCCCC/C=C/C=O,–,inactive,> 25 µg/mL,–
CCCCCCCCC=O [NONANAL],inactive,–,–,> 50 µg/mL
CCCCCCC/C=C/C=O [TRANS-2-DECENAL],–,–,20.4 µg/mL,11.8 µg/mL
CCCCC/C=C/C=C/C=O,–,–,11.7 µg/mL,7.53 µg/mL
